Results on one compound are retold here after ChEMBL document CHEMBL4680154, “The optimization of xanthine derivatives leading to HBK001 hydrochloride as a potent dual ligand targeting DPP-IV and GPR119” (Eur J Med Chem, 2020).

A value given as a limit tells only on which side of the number the result lay.

Data set [1] is described as follows: Genotoxicity in Salmonella typhimurium TA100 incubated for 48 to 72 hrs by mini-Ames test. It is filed as toxicity. Particulars: salmonella enterica subsp. enterica serovar typhimurium; time 48-72 hrs. The essentials: (§1)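 Mini-Ames test with Salmonella typhimurium TA98 and TA100, with 10% S9 mix or PBS, in top agar poured onto minimal agar in 6-well plates. Up to 1000 μg/well; DMSO solvent control. Incubated 37 °C for 48–72 h; revertants counted manually. Called positive at a dose-related increase of at least 2-fold over the solvent control.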
On the technique in general: The Ames test detects mutagens through reverse mutation in bacteria.

Data set [2] can be described thus: Tmax in Sprague-Dawley rat plasma at 30 mg/kg, po measured up to 24 hrs. It is filed as ADME, organism-based. In a few lines: (§2)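 Male SD rats (180–200 g), three per route, dosed as free base content. Oral formulation in 0.5% carboxymethyl cellulose; intravenous formulation in normal saline. Sampling at 5, 15, 30 min and 1, 1.5, 2, 4, 6, 8, 12, 24 h; plasma kept at -80 °C. Non-compartmental parameters; F = (AUCpo×dose iv)/(AUCiv×dose po).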

Data set [3] is described as follows: Mean residence time (0 to infinity) in Sprague-Dawley rat at 30 mg/kg, po measured up to 24 hrs. Particulars: in vivo. It is filed as ADME, organism-based. The essentials:
as §2

The nature of data set [4]: Genotoxicity in Salmonella typhimurium TA98 incubated for 48 to 72 hrs by mini-Ames test. It is filed as toxicity. The following applies: salmonella enterica subsp. enterica serovar typhimurium; time 48-72 hrs. In a few lines: as §1
A short description of data set [5]: Apparent permeability in human Caco-2 cells at 50 uM after 1 hr by UPLC analysis. The class given is ADME, cell-based. In a few lines:
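Caco-2 cells grown 21 days on Transwell inserts (0.4 µm pores) into monolayers with TEER above 500 Ω×cm² before and after transport. Compound at 50 µM added apically, 1 h at 37 °C. Transported compound quantified by UPLC; Papp = (dQ/dt)/(C0×A).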

A short description of data set [6]: Plasma protein binding in mouse at 5 uM after 5 hrs by LC-MS/MS based equilibrium dialysis method. The class given is ADME, cell-free. Particulars: read-out: PPB (converted). In a few lines:
(§3)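 Equilibrium dialysis: compound spiked at 5 μM (1% DMSO) into pre-warmed 37 °C plasma, dialysed against phosphate buffer (1% DMSO) for 5 h at 37 °C with shaking at 100 rpm. Both compartments analysed by LC-MS/MS.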
(In general: In equilibrium dialysis only unbound substance equilibrates across the membrane.)

A further data set concerns Vero. The experiment in a line: Cytotoxicity against African green monkey Vero cells incubated for 48 hrs by MTT assay. Particulars: Chlorocebus sabaeus. For orientation: Tetrazolium dyes change colour on reduction, which living cells bring about.
Data set [7] can be described thus: Plasma protein binding in dog at 5 uM after 5 hrs by LC-MS/MS based equilibrium dialysis method. It is filed as ADME, cell-free, Canis lupus familiaris. Particulars: read-out: PPB (converted). In a few lines:
as §3

Data set [8] is described as follows: AUC(0 to infinity) in Sprague-Dawley rat plasma at 3 mg/kg, iv measured up to 24 hrs. The class given is ADME, organism-based. Also on record: route intravenous, dose 3 mg/kg, time <=24. The essentials:
as §2

Data set [9] in a line: AUC(0 to infinity) in Sprague-Dawley rat plasma at 30 mg/kg, po measured up to 24 hrs. It is filed as ADME, organism-based. Further details: route oral, dose 30 mg/kg, time <=24. The essentials:
as §2

A short description of data set [10]: Plasma protein binding in monkey at 5 uM after 5 hrs by LC-MS/MS based equilibrium dialysis method. The class given is ADME, cell-free, Macaca mulatta. The following applies: rhesus monkey, read-out: PPB (converted). In a few lines:
as §3

Data set [11] is described as follows: Oral bioavailability in Sprague-Dawley rat at 30 mg/kg. Particulars: in vivo. The class given is ADME, organism-based. The essentials:
as §2

The target of data set [12] is Voltage-gated inwardly rectifying potassium channel KCNH2 (Homo sapiens, UniProt Q12809). Description: Inhibition of human ERG expressed in CHO cells by manual patch clamp assay. It is filed as cell-based. In a few lines:
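CHO cells stably expressing hERG, cultured at least 24 h, then recorded by whole-cell voltage-clamp patch clamp.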

Data set [13] is described as follows: Plasma protein binding in human at 5 uM after 5 hrs by LC-MS/MS based equilibrium dialysis method. The class given is ADME, cell-free. The following applies: read-out: PPB (converted). The essentials:
as §3

The nature of data set [14]: Cmax in Sprague-Dawley rat plasma at 30 mg/kg, po measured up to 24 hrs. It is filed as ADME, organism-based. Further details: route oral, dose 30 mg/kg, time <=24. The essentials: as §2
Data set [15] in a line: AUC(0 to t) in Sprague-Dawley rat plasma at 3 mg/kg, iv measured up to 24 hrs. The class given is ADME, organism-based. Also on record: route intravenous, dose 3 mg/kg, time <=24. The essentials:
as §2

Data set [16] can be described thus: Acute toxicity in po dosed ICR mouse assessed as animal survival administered as single dose and observed for 7 days. The class given is organism-based. Particulars: in vivo, time 7 day. In a few lines: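 Female ICR mice (18 to 21 g), ten animals, given one oral dose of 1.5 g/kg. The number surviving was recorded after 7 days of observation.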
The nature of data set [17]: Mean residence time (0 to infinity) in Sprague-Dawley rat at 3 mg/kg, iv measured up to 24 hrs. It is filed as ADME, organism-based. The following applies: in vivo. In a few lines: as §2
Data set [18] in a line: Elimination half-life in Sprague-Dawley rat plasma at 30 mg/kg, po measured up to 24 hrs. It is filed as ADME, organism-based. Particulars: read-out: beta t1/2 (converted). The essentials:
as §2

Data set [19] in a line: Metabolic stability in mouse liver microsomes assessed as parent compound remaining at 10 micromol/L measured after 30 mins in presence of NADPH generating system by LC-MS/MS analysis. Particulars: dose 10 µmol/L, read-out: Stabilty. The class given is ADME, Microsome. The essentials:
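Mouse liver microsomes (0.5 mg/mL protein), compound at 10 μmol/L, in Tris-HCl with an NADPH-generating system that starts the reaction. Incubated in duplicate at 37 °C for 30 min; stopped with ice-cold acetonitrile containing internal standard. Supernatant analysed by LC-MS/MS; remaining amount normalised to time zero. Inactivated microsomes served as negative control.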

Data set [20] is described as follows: Plasma protein binding in rat at 5 uM after 5 hrs by LC-MS/MS based equilibrium dialysis method. It is filed as ADME, cell-free. Particulars: read-out: PPB (converted). In a few lines: as §3
Data set [21] in a line: Cmax in Sprague-Dawley rat plasma at 3 mg/kg, iv measured up to 24 hrs. The class given is ADME, organism-based. Also on record: route intravenous, dose 3 mg/kg, time <=24. The essentials:
as §2

Data set [22] can be described thus: AUC(0 to t) in Sprague-Dawley rat plasma at 30 mg/kg, po measured up to 24 hrs. It is filed as ADME, organism-based. Also on record: route oral, dose 30 mg/kg, time <=24. In a few lines: as §2
The nature of data set [23]: Elimination half-life in Sprague-Dawley rat plasma at 3 mg/kg, iv measured up to 24 hrs. The class given is ADME, organism-based. Particulars: read-out: beta t1/2 (converted). In a few lines:
as §2

Sequence of Voltage-gated inwardly rectifying potassium channel KCNH2 (Q12809 whole entry): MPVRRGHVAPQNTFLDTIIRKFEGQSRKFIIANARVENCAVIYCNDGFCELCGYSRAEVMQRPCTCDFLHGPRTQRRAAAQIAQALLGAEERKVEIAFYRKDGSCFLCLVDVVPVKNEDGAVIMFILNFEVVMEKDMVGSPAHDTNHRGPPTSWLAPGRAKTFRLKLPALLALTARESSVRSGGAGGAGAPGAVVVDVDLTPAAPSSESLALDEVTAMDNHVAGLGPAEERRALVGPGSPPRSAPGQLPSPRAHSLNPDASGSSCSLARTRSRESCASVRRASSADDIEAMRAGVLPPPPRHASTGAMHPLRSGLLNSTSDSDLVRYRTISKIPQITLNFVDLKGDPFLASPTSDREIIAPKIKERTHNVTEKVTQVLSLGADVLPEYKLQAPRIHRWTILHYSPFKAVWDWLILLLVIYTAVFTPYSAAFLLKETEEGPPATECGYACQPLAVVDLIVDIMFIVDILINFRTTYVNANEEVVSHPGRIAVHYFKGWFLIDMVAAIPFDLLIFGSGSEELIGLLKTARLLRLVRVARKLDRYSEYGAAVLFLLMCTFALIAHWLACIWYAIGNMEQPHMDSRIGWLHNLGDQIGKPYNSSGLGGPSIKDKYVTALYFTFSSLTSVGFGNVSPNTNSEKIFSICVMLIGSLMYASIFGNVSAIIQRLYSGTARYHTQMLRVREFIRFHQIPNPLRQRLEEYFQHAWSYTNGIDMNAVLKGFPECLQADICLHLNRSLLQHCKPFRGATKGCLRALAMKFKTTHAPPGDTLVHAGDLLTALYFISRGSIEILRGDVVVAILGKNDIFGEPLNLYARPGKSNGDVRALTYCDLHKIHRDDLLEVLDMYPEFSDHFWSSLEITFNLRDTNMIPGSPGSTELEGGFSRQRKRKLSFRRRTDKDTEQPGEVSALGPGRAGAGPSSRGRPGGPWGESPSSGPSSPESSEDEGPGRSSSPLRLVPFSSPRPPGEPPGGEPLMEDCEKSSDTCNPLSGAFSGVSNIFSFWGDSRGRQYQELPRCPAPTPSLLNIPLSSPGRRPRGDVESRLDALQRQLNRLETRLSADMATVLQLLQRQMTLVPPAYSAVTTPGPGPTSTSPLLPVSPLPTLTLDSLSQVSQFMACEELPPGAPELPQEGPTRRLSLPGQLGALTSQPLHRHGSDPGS

A word on the Tmax: it is the time at which the peak concentration occurs. One may read the MRT inf as the average time that molecules of a dose stay in the body. The term Papp denotes a coefficient for how fast a substance crosses the barrier. The term IC50 denotes the point on the concentration scale where inhibition reaches its midpoint. A word on the AUC(0-inf): it is total exposure, with the tail of the curve extrapolated. What is called bioavailability is dose-corrected exposure relative to a reference, in per cent. Usually Cmax stands for the highest concentration seen after dosing. In general, AUC(0-t) refers to the area under the concentration-time curve up to a stated or last time point. As usually defined, the LD50 is the dose expected to kill half of the subjects tested. As to `CC#CCn1c(N2CCC[C@@H](N)C2)nc2c1c(=O)n(CCCN1CCN(c3nc(-c4ccccc4)no3)CC1)c(=O)n2C.Cl`, the Activity result in data set [1] and in data set [4] was “Non-Toxic” each time. The Tmax in data set [2] amounted to 1.33 h. In addition, the values for the MRT inf in [3] and in data set [17] were 2.22 h and 0.73 h, respectively. Also, the Papp at 1 h, 50 µM in [5] came out at 19.1 ×10⁻⁶ cm/s. Moreover, the fraction unbound at 5 h, 5 µM was 0.015 in data set [6]; 0.037 in data set [7]; 0.04 in data set [10]; 0.028 in data set [13]; 0.039 in data set [20]. Further, the IC50 with Vero is above 64 µg/mL; in [12], 4.9 µM. Further, the AUC(0-inf) in data set [8] came out at 167 ng·h/mL; in [9] it was 656 ng·h/mL. The compound further showed a bioavailability in [11] of 42.4%. In addition, the figures for the Cmax in data set [14] and in data set [21] were 226 ng/mL and 416 ng/mL, respectively. The exposure AUC(0-t) at 24 h in [15] was determined as 147 ng·h/mL; in [22], 623 ng·h/mL. The LD50 at 168 h in data set [16] was above 1500 mg/kg. Besides, the figures for the half-life in data set [18] and in data set [23] were 1.08 h and 0.63 h, respectively. Moreover, in [19], the remaining at 0.5 h, 10 µM came to 49.3%.
